Assay results as given in ChEMBL document CHEMBL1629417, “Benzophenones and biflavonoids from Rheedia edulis” (J Nat Prod, 2010).

Legend:
[1] = Antioxidant activity assessed as ABTS radical scavenging activity; type: functional
How it was run: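 Based on the Re et al. ABTS radical cation decolorization method, with modifications. Trolox and gallic acid serve as reference antioxidants. Percent inhibition of ABTS is calculated as in the DPPH assay, relative to DMSO-treated controls, and IC50 values are derived from it.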

[2] = tested on: Radical scavenging activity; assay: Antioxidant activity assessed as DPPH radical scavenging activity; type: functional
How it was run: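 Follows a previously described method. Trolox and gallic acid serve as reference antioxidants. Scavenging is expressed as percent inhibition of DPPH relative to DMSO-treated controls, and IC50 values are derived from it.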

| SMILES | IC50 [1] | IC50 [2] |
| --- | --- | --- |
| O=C(O)c1cc(O)c(O)c(O)c1 [GALLIC ACID] | 19.8 µM | 33.9 µM |
| Cc1c(C)c2c(c(C)c1O)CCC(C)(C(=O)O)O2 (stereo unspecified) [TROLOX] | 48.4 µM | 70.8 µM |
| CC(C)=CC[C@H]1C[C@]2(CC=C(C)C)C(=O)[C@@](CC=C(C)C)(C(=O)C(C(=O)c3ccccc3)=C2O)C1(C)C [6-EPI-CLUSIANONE] | 287 µM | 766 µM |
